The results in this text go back to ChEMBL document CHEMBL1137434, “2-O-carboxymethylpyrogallol derivatives as PTP1B inhibitors with antihyperglycemic activity” (Bioorg Med Chem Lett, 2007).

As a reminder, the IC50 is the concentration that gives 50% inhibition. Read a low IC50 as greater potency in that assay. As a reminder, the Ki is the dissociation constant of the complex between target and ligand, obtained from inhibition or displacement.

Calls of active or inactive are those of the source. The rule behind the calls is not given here.

Assay [1] deals with T1, Tyrosine-protein phosphatase non-receptor type 1 (Homo sapiens, UniProt P18031).
T1 sequence (P18031 whole entry): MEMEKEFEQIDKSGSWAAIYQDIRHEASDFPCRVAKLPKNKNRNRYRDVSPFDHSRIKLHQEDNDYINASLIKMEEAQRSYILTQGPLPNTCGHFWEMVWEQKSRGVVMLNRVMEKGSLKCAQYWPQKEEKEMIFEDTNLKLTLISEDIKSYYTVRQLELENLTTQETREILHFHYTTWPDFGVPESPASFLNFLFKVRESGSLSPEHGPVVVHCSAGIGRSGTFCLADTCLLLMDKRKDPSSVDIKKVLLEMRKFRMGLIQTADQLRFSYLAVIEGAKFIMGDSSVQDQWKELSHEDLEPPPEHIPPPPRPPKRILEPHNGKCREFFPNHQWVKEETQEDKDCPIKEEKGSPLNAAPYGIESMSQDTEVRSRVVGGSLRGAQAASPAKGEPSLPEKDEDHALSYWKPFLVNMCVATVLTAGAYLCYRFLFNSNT
The assay is described as follows: Inhibition of PTP1B after 10 mins.

Another assay is filed under the species Homo sapiens. The assay is described as follows: Selectivity for PTP1B over TC-PTP.
Assay [2] can be described thus: Inhibition of LAR-D1 after 10 mins. Further details: species or system Homo sapiens. The essentials:
(§1)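 Enzymes were preincubated 10 min with inhibitor in DMSO, then pNPP was added to start the reaction. Final mix: 2 mM pNPP, 50 mM Hepes, 5 mM EDTA, pH 7, plus 10% enzyme dilution buffer (Hepes, EDTA, 1 mM DTT, BSA). Enzyme levels were native PTP1B 40 nM, SHP-1cat 5 µg/mL, LAR-D1 and TC-PTP 33 U/mL, YOP 50 U/mL and YPTP-1 15 nM. IC50 came from an inhibitor concentration range, as means ± SD of 2–3 experiments.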

Assay [3] concerns the target T2, Tyrosine-protein phosphatase 1 (Saccharomyces cerevisiae S288c, UniProt P25044).
T2 sequence (P25044 whole entry): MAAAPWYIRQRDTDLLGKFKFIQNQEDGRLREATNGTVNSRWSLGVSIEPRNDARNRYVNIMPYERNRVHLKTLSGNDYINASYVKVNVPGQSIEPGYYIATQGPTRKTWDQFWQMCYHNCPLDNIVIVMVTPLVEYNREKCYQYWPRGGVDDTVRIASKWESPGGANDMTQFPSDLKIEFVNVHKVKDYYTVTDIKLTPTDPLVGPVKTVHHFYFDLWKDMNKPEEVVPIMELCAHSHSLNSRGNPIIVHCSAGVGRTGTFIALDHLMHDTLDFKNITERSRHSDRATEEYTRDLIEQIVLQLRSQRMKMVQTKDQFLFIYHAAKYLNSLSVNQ
The assay is described as follows: Inhibition of yeast PTP1 after 10 mins. An outline of the steps: as §1

A short description of assay [4]: Inhibition of YOP after 10 mins. An outline of the steps: as §1
Assay [5] concerns the target Tyrosine-protein phosphatase non-receptor type 6 (Homo sapiens, UniProt P29350). Kind of assay: Inhibition of SHP-1 catalytic domain after 10 mins. An outline of the steps: as §1
In assay [6] the target is T3, Tyrosine-protein phosphatase non-receptor type 2 (Homo sapiens, UniProt P17706).
T3 sequence (P17706 whole entry): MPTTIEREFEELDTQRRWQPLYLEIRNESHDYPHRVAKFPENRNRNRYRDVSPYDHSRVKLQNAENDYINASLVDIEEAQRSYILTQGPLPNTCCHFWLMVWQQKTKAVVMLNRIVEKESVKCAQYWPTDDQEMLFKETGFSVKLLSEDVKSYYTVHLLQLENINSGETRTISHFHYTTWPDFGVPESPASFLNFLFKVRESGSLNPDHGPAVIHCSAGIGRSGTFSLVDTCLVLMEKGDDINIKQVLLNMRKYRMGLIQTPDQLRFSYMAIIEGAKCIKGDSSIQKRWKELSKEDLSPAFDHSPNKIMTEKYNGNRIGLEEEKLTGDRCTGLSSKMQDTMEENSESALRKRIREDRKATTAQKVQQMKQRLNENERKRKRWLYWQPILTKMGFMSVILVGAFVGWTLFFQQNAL
Kind of assay: Inhibition of TC-PTP after 10 mins. An outline of the steps:
as §1

A further assay is filed under the species Mus musculus. Kind of assay: Antihyperglycemic activity in high fat diet induced C57BL/6JCr Slc mouse assessed as reduction in blood glucose level relative to control. The format is functional, organism-based. An outline of the steps: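 Male C57BL/6J Cr Slc mice, 5 wk old and acclimatized 1 wk, were fed high-fat diet for 8 wk. They were then split into two groups of 7 and fed HFD or HFD plus drug for 4 wk; a lean LFD group served as control. After a 6 h fast, mice received glucose 1 g/kg ip. Tail-blood glucose was read at baseline and at 20, 40, 60, 90 and 120 min.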

Tyrosine-protein phosphatase non-receptor type 6, sequence (P29350 whole entry, the tested form may be a part): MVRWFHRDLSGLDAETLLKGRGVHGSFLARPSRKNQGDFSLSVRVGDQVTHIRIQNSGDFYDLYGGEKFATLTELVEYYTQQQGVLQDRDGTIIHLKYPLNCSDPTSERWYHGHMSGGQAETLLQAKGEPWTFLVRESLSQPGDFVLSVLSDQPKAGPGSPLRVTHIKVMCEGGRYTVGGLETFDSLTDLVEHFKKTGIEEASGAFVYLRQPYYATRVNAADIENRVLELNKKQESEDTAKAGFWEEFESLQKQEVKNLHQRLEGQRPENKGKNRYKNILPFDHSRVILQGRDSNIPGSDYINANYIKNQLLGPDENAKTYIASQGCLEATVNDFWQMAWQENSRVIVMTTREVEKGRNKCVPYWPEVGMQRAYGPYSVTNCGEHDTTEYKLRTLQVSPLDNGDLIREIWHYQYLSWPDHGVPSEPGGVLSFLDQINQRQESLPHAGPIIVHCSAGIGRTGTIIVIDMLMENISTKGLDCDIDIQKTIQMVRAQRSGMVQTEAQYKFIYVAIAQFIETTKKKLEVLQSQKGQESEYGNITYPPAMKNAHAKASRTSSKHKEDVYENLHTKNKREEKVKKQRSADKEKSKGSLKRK

For the compound `O=C(O)COc1c(O)cc(-c2ccccc2)cc1OCc1ccccc1`, the IC50 in assay [1] came to 93 µM.

On to `O=C(O)COc1c(O)cc(-c2cccc(C(F)(F)F)c2)cc1OCc1ccc(C(F)(F)F)cc1`, for which the Selectivity ratio in the assay filed under Homo sapiens amounted to 5. Besides, the IC50 in assay [2] was greater than 200 µM; in assay [3], 17 µM; in assay [4], 21 µM; in assay [5], 13 µM; in assay [6], 65 µM; in assay [1] it was 5 µM.

On to `O=C(O)COc1c(O)cc(Br)cc1OCc1ccccc1`, for which, in assay [1], the IC50 worked out at 300 µM.

In assay [1], `O=C(O)COc1c(O)cccc1OCc1ccccc1` had an IC50 greater than 1000 µM.

For `O=C(O)COc1c(O)cc(-c2cc(C(F)(F)F)cc(C(F)(F)F)c2)cc1OCc1ccc(C(F)(F)F)cc1`, the Selectivity ratio in the assay filed under Homo sapiens was 7. Moreover, the IC50 in assay [2] was determined as 116 µM; in assay [3], 9 µM; in assay [4] it was 6 µM; in assay [5] it was 4 µM; in assay [6] it was 22 µM; in assay [1], 2 µM. Further, the outcome in the assay filed under Mus musculus was Active. Moreover, the Ki in assay [6] came to 8.2 µM; in assay [1], 1.1 µM.

Take `O=C(O)COc1c(O)cc(-c2ccc(C(F)(F)F)cc2)cc1OCc1ccccc1`: the Selectivity ratio in the assay listed under Homo sapiens was found to be 5. Also, the IC50 in assay [2] was greater than 200 µM; in assay [3] it was 17 µM; in assay [4], 34 µM; in assay [5], 25 µM; in assay [6], 96 µM; in assay [1], 13 µM.

Consider `O=C(O)COc1c(O)cc(-c2cccc(C(F)(F)F)c2)cc1OCc1ccccc1`, for which the Selectivity ratio in the assay filed under Homo sapiens turned out to be 5. Besides, the IC50 in assay [2] is greater than 200 µM; in assay [3], 52 µM; in assay [4], 33 µM; in assay [5] it was 38 µM; in assay [6] it was 120 µM; in assay [1] it was 2.2 µM.

Consider `O=C(O)COc1c(O)cccc1OCc1ccc(C(F)(F)F)cc1`, for which, in assay [1], the IC50 was greater than 1000 µM.

Consider `O=C(O)COc1c(O)cc(Br)cc1OCc1ccc(C(F)(F)F)cc1`, for which it took 73 µM to reach half-maximal inhibition in assay [1] (IC50). This lies in the double-digit micromolar range.

For the compound `O=C(O)COc1c(O)cc(-c2cc(C(F)(F)F)cc(C(F)(F)F)c2)cc1OCc1ccccc1`, in the assay filed under Homo sapiens, the Selectivity ratio was 5. Also, the IC50 in assay [2] is greater than 200 µM; in assay [3], 20 µM; in assay [4] it was 15 µM; in assay [5], 9 µM; in assay [6], 37 µM; in assay [1], 5.7 µM.

Take `O=C(O)COc1c(O)cc(-c2ccc(C(F)(F)F)cc2)cc1OCc1ccc(C(F)(F)F)cc1`: the Selectivity ratio in the assay filed under Homo sapiens is 5. For the same compound, the IC50 in assay [2] is greater than 200 µM; in assay [3] it was 23 µM; in assay [4], 13 µM; in assay [5], 12 µM; in assay [6], 44 µM; in assay [1], 5.4 µM.

On to `O=C(O)COc1c(O)cc(-c2ccccc2)cc1O`, for which, in assay [1], the IC50 was greater than 1000 µM.

In assay [1], `COc1cc(COc2cc(-c3ccccc3)cc(O)c2OCC(=O)O)cc(OC)c1` registered an IC50 of 40 µM.

For `O=C(O)COc1c(O)cc(-c2ccccc2)cc1OCc1ccc(C(F)(F)F)cc1`, the IC50 in assay [1] turned out to be 17 µM.
